Data set [1] concerns the target Mitogen-activated protein kinase 14 (Mus musculus, UniProt P47811). Kind of data set: […] inhibition of murine Mitogen-activated protein kinase p38 alpha activity, GST-ATF-2 as substrate in the presence of 120 uM ATP. Put shortly:
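Phosphorylated His-tagged p38α MAP kinase of murine origin was used at 10 ng/well. Immobilised GST-ATF-2 served as substrate, with 120 μM cold ATP.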

Data set [2] addresses T1, Prostaglandin G/H synthase 1 (Ovis aries, UniProt P05979).
T1 sequence (P05979 whole entry): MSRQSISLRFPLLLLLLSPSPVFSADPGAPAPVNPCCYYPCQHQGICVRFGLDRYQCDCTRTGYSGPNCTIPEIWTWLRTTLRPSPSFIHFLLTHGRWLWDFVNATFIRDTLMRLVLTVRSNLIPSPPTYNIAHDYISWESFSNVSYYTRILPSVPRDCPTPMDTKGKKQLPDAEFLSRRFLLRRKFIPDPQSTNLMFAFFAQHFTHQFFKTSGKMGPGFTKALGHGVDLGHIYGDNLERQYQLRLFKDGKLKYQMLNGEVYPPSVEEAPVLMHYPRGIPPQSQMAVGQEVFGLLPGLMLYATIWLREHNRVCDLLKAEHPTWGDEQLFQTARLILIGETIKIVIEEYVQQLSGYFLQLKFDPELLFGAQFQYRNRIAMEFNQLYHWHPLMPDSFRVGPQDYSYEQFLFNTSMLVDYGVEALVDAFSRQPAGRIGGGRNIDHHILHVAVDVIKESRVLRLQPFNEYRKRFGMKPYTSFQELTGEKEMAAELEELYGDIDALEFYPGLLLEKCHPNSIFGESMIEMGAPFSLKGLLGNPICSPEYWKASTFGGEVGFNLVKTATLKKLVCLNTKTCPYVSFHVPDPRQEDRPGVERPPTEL
Description: […] inhibition of ram seminal vesicle Prostaglandin G/H synthase 1 activity by determining PGE-2 by RIA.

In the next data set the test system is PBMC. Description: Inhibition of LPS-stimulated TNF-alpha release from human peripheral blood mononuclear cells. Format: functional, cell-based. The gist of the method: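 Human peripheral blood mononuclear cells from healthy volunteers were incubated with inhibitor and stimulated with LPS/IFN-γ for 3 h. TNF-α in the supernatants was determined by ELISA.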

Another data set relates to Mus musculus. Description: Inhibition of LPS induced TNF-alpha release in mice at 10 mg/kg peroral dose. The data set is classed as functional. Conditions: route oral. The gist of the method:
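Female OF1 mice, 8 weeks old, received compound by oral gavage in DMSO/corn oil. One hour after dosing, LPS (20 mg/kg) was given iv. Blood was collected 1 h later, and plasma TNF-α was measured by mouse-specific ELISA.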

Data set [3] deals with Rattus norvegicus. Kind of data set: Tested for inhibition of swelling in adjuvant induced arthritis rat at 25 mg/kg per orally; Toxic. The data set is classed as functional. Conditions: po. The gist of the method: (§1)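 Adjuvant-induced arthritis: female Wistar rats were immunised with Mycobacterium tuberculosis on day 0. They were dosed orally at 2 × 25 mg/kg per day from day 14 to day 20. Joint swelling was measured on day 20.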

Data set [4] has as its system Rattus norvegicus. Kind of data set: Tested for inhibition of swelling in adjuvant induced arthritis rat at 25 mg/kg per orally. Format: functional. The note with it: route oral. Put shortly:
as §1

The nature of data set [5]: Tested for the Cmax in rat at 10 mg/kg per orally. The data set is classed as ADME, organism-based. Also noted: dose 10 mg/kg, route oral. Conditions: in vivo, po.
The nature of data set [6]: Tested for the bioavailability in rat. Format: ADME, organism-based. The note with it: in vivo.
A short description of data set [7]: Tested for the half life in rat. Conditions: in vivo. Format: ADME, organism-based.
The species entered for the next data set is Homo sapiens. Description: Inhibition of LPS-stimulated TNF-alpha release from human whole blood. Format: functional.
In data set [8] the test system is Rattus norvegicus. Kind of data set: Tested for inhibition of swelling in adjuvant induced arthritis rat at 25 mg/kg perorally b.i.d. The note with it: route oral. Format: functional. Put shortly:
as §1

For data set [9], the species on record is Rattus norvegicus. Description: Tested for inhibition of paw swelling in collagen induced arthritis in rat, perorally b.i.d. Format: functional. Conditions: oral. Put shortly: (§2)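 Female WAGxBUF/F1 rats were immunised intradermally with bovine nasal septum type II collagen in Freund's incomplete adjuvant; swelling began about 10 days later. Oral dosing, once or twice daily, started on day 13 and continued for 10 days. Read-out was paw swelling, with ED50 values reported.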

For data set [10], the species on record is Rattus norvegicus. Description: Tested for inhibition of paw swelling in collagen induced arthritis in rat, perorally q.d. Format: functional. Conditions: po. Put shortly:
as §2

Data set [11] concerns Rattus norvegicus. Description: Dose-dependent protective activity at 10 mg/kg (po, b.i.d.) in loss of proteoglycans in hind paws of CIA-rats. Format: functional.
Data set [12] concerns Rattus norvegicus. Kind of data set: Dose-dependent protective activity at 10 mg/kg (po, b.i.d.) on bone apposition in hind paws of CIA-rats. Format: functional.
The test system of data set [13] is Rattus norvegicus. Description: Dose-dependent protective activity at 10 mg/kg (po, b.i.d.) on cartilage damage in hind paws of CIA-rats. The data set is classed as functional.
Data set [14] deals with Rattus norvegicus. Kind of data set: Dose-dependent protective activity at 10 mg/kg (po, b.i.d.) on infiltration of cells in hind paws of CIA-rats. The data set is classed as functional.
Data set [15] relates to Rattus norvegicus. Description: Dose-dependent protective activity at 3 mg/kg (po, b.i.d.) in loss of proteoglycans in hind paws of CIA-rats. Format: functional.
Data set [16] has as its system Rattus norvegicus. Description: Dose-dependent protective activity at 3 mg/kg (po, b.i.d.) on bone apposition in hind paws of CIA-rats. Format: functional.
Data set [17] has as its system Rattus norvegicus. Description: Dose-dependent protective activity at 3 mg/kg (po, b.i.d.) on cartilage damage in hind paws of CIA-rats. Format: functional.
Data set [18] has as its system Rattus norvegicus. Kind of data set: Dose-dependent protective activity at 3 mg/kg (po, b.i.d.) on infiltration of cells in hind paws of CIA-rats. The data set is classed as functional.
Data set [19] deals with Rattus norvegicus. Description: Dose-dependent protective activity at 30 mg/kg (po, b.i.d.) in loss of proteoglycans in hind paws of CIA-rats. Format: functional.
Data set [20] has as its system Rattus norvegicus. Kind of data set: Dose-dependent protective activity at 30 mg/kg (po, b.i.d.) on bone apposition in hind paws of CIA-rats. Format: functional.
In data set [21] the test system is Rattus norvegicus. Kind of data set: Dose-dependent protective activity at 30 mg/kg (po, b.i.d.) on cartilage damage in hind paws of CIA-rats. The data set is classed as functional.
The test system of data set [22] is Rattus norvegicus. Kind of data set: Dose-dependent protective activity at 30 mg/kg (po, b.i.d.) on infiltration of cells in hind paws of CIA-rats. The data set is classed as functional.
Data set [23] is filed under the species Rattus norvegicus. Kind of data set: Inhibition of LPS induced TNF-alpha release in rats. Format: functional.

Molecules are shown by their SMILES.

Chain of Mitogen-activated protein kinase 14 (P47811 whole entry): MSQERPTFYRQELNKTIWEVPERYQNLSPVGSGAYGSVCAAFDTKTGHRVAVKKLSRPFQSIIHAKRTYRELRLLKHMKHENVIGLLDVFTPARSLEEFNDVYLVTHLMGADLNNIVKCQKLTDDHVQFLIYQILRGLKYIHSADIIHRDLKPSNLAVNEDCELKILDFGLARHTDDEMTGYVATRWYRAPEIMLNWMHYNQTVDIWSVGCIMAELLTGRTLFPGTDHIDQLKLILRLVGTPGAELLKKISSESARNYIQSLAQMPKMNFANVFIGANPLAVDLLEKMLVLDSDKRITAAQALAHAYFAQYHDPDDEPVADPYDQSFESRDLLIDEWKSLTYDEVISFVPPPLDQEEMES

On to `Nc1nc(N)c(F)c(-n2nc(-c3ccncc3)c(-c3ccc(F)cc3)n2)c1F`, for which the IC50 (usually the concentration needed to halve the response being measured) in data set [1] stood at 210 nM; in data set [2], 45 µM.

Regarding `Nc1nc(F)c(F)c(-c2nc(-c3ccc(F)cc3)c(-c3ccncc3)o2)c1F`, the IC50 in data set [1] was 2100 nM; in the data set on PBMC, 1930 nM; in data set [2], 100 µM.

As for `Fc1ccc(-c2ncsc2-c2ccncc2)cc1`, the half-maximal inhibitory concentration (IC50) in data set [1] is 800 nM.

For `Fc1ccc(-c2[nH]nnc2-c2ccncc2)cc1`, in data set [1], the half-maximal inhibitory concentration (IC50) was found to be 1300 nM.

Turning to `Nc1nc(N)c(F)c(-c2nc(-c3cccc(C(F)(F)F)c3)c(-c3ccncc3)[nH]2)c1F`, the inhibition in vivo (commonly the percentage by which the read-out fell short of the control) at 10 mg/kg with Mus musculus came out at 21%. Further, the results for the IC50 (in [1]; with PBMC; in [2]) were 470 nM, 54 nM and 100 µM, respectively.

Turning to `Nc1nc(N)c(F)c(-c2cc(-c3ccncc3)c(-c3ccc(F)cc3)[nH]2)c1F`, the IC50 in data set [1] came out at 4 nM; in the data set with PBMC, 18 nM; in data set [2], 6.3 µM.

With `Fc1ccc(-c2nn(-c3c(F)c(F)nc(F)c3F)nc2-c2ccncc2)cc1`, the results for the 50% inhibitory concentration (IC50) in [1] and in data set [2] were 10000 nM and 10 µM, respectively.

As for `Nc1nc(F)c(F)c(-c2nc(-c3ccncc3)c(-c3ccc(F)cc3)[nH]2)c1F`, in the data set with Mus musculus, the inhibition in vivo at 10 mg/kg amounted to 64%. The results for the IC50 (in [1]; in the data set with PBMC; in [2]) were 4 nM, 44 nM and 100 µM, respectively. In the data set with Rattus norvegicus [3], the inhibition in vivo at 25 mg/kg was 71%.

Take `Nc1nc(N)c(F)c(-c2nc(-c3ccc(F)cc3)c(-c3ccncc3)o2)c1F`: the inhibition in vivo at 10 mg/kg in the data set with Mus musculus came to 81%. Also, the IC50 in data set [1] turned out to be 400 nM; in the data set with PBMC it was 373 nM; in data set [2] it was 100 µM. The inhibition in vivo at 25 mg/kg in the data set with Rattus norvegicus [4] came to 19%.

Regarding `Fc1ccc(-c2nc(-c3c(F)c(F)nc(F)c3F)oc2-c2ccncc2)cc1`, in [1], the half-inhibitory concentration (IC50) turned out to be 100000 nM.

Turning to `Fc1ccc(-c2nc[nH]c2-c2ccncc2)cc1`, the IC50 in [1] was 1000 nM.

Compound `Fc1ccc(-c2[nH]c(-c3c(F)c(F)nc(F)c3F)nc2-c2ccncc2)cc1` had an inhibition in vivo at 10 mg/kg in the data set with Mus musculus of 3%. Moreover, the half-maximal inhibitory concentration (IC50) was 90 nM in data set [1], 74 nM in the data set on PBMC and more than 100 µM in data set [2].

As for `Nc1nc(N)c(F)c(-c2nc(-c3ccc(F)cc3)c(-c3ccncc3)[nH]2)c1F`, the Cmax (usually the peak of the concentration-time curve) in [5] amounted to 3.12 µM. Further, the bioavailability (as a rule, the share of a dose that reaches the circulation, judged against a reference dose that is usually intravenous) in data set [6] is 49%. Besides, in [7], the half-life (usually the time in which the quantity being followed falls by half) is 60 min. The 50% inhibitory concentration (IC50) in the data set listed under Homo sapiens is 250 nM; in data set [1], 16 nM; in the data set with PBMC, 44 nM; in data set [2], more than 100 µM. The compound also gave an inhibition in vivo at 10 mg/kg in the data set with Mus musculus of 83%. The median effective dose (ED50) (commonly the dose at which the effect has come halfway, by size or by number of responders) in the data set with Rattus norvegicus [8] was 10 mg/kg; in the data set filed under Rattus norvegicus [9] it was 5 mg/kg; in the data set filed under Rattus norvegicus [10] it was 43 mg/kg; in the data set listed under Rattus norvegicus [23], 4 mg/kg. Further, the Protective activity is reported as -38% in the data set with Rattus norvegicus [11]; -44% in the data set with Rattus norvegicus [12]; -44% in the data set on Rattus norvegicus [13]; -37% in the data set on Rattus norvegicus [14]; -17% in the data set with Rattus norvegicus [15]; -4% with Rattus norvegicus [16]. The Protective activity in the data set on Rattus norvegicus [17] is reported as -15%; in the data set with Rattus norvegicus [18] it was -11%; in the data set with Rattus norvegicus [19] it was -42%; in the data set with Rattus norvegicus [20], -64%; with Rattus norvegicus [21], -58%; in the data set with Rattus norvegicus [22] it was -45%.

Consider `Nc1nc(N)c(F)c(-c2nc(-c3ccc(F)cc3)c(-c3ccncc3)s2)c1F`, for which the half-inhibitory concentration (IC50) came out at 140 nM in [1], 31 nM in the data set with PBMC and 100 µM in data set [2].

Compound `Nc1nc(N)c(F)c(-c2nc(-c3ccncc3)c(-c3cc4ccccc4o3)[nH]2)c1F` gave an inhibition in vivo at 10 mg/kg in the data set with Mus musculus of 1.8%. Also, the results for the IC50 (in [1]; in the data set with PBMC; in [2]) were 5 nM, 27 nM and 100 µM, respectively.

In the data set on Mus musculus, `Nc1nc(N)c(F)c(-c2nc(-c3ccncc3)c(-c3ccco3)[nH]2)c1F` yielded an inhibition in vivo at 10 mg/kg of 28%. Besides, the 50% inhibitory concentration (IC50) in [1] turned out to be 670 nM; in the data set with PBMC, 294 nM; in [2], 100 µM.

In the case of `Fc1ccc(-c2[nH]ccc2-c2ccncc2)cc1`, in [1], the IC50 was 800 nM.
